# Screening data as filed in PubChem BioAssay.
# Rows were chosen to be rich in hits. Some 1.9% of all compounds tested hit in one or more screens of this group.
# Rpn11 block = Rpn11 (human) deubiquitinase inhibition. O00487. human 26S proteasome, Ub4-pepOG fluorescence polarization; 20S core pre-blocked with epoxomicin. inhibition, % at 20 µM. 0.59% of 360,000 active;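 active = inhibition at 20 µM, scaled to each plate's controls, above about 33%, limit read from the data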
# NadD inh = NadD (S. aureus) enzyme inhibition; inhibition, % at 20 µM; 0.78% of 360,000 active; purified NadD enzyme, colorimetric absorbance read-out; in the data active = inhibition above about 26%
# XiGFP reactiv = reactivates the inactive X chromosome in mouse fibroblasts | activation, % at 7.58 µM | AID 743238 | XiGFP mouse fibroblasts, % GFP-positive cells imaging, 3 d; cells co-treated with 5-aza-dC sensitizer; scaled so ellipticine positive control = 100% | 0.055% of 360,000 active;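 active = mean normalized replicate activation at least 10% and every replicate at or above 10%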;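 also: 0% = median of on-plate neutral control wells and 100% = ellipticine 6 µM median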
#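 System: 68-5-11 XiGFP fibroblast line | Buffer or medium: DMEM containing 5-aza-dC | Compound: Single point | Times: Compounds 3 days, fix/stain 15 min at room temperature | Benchmarks: Positive control ellipticine, 6 µM final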
# Rin1 Abl inh = blocks binding of human Rin1 to Abl | P00519+Q13671 | TR-FRET Rin1/Abl binding, biochemical | inhibition, % at 7.35 µM | 0.4% of 360,000 active | AID 588664; in the data active = inhibition above about 5%, passing the limit was not always enough
# Target sequence (P00519 whole entry, looked up): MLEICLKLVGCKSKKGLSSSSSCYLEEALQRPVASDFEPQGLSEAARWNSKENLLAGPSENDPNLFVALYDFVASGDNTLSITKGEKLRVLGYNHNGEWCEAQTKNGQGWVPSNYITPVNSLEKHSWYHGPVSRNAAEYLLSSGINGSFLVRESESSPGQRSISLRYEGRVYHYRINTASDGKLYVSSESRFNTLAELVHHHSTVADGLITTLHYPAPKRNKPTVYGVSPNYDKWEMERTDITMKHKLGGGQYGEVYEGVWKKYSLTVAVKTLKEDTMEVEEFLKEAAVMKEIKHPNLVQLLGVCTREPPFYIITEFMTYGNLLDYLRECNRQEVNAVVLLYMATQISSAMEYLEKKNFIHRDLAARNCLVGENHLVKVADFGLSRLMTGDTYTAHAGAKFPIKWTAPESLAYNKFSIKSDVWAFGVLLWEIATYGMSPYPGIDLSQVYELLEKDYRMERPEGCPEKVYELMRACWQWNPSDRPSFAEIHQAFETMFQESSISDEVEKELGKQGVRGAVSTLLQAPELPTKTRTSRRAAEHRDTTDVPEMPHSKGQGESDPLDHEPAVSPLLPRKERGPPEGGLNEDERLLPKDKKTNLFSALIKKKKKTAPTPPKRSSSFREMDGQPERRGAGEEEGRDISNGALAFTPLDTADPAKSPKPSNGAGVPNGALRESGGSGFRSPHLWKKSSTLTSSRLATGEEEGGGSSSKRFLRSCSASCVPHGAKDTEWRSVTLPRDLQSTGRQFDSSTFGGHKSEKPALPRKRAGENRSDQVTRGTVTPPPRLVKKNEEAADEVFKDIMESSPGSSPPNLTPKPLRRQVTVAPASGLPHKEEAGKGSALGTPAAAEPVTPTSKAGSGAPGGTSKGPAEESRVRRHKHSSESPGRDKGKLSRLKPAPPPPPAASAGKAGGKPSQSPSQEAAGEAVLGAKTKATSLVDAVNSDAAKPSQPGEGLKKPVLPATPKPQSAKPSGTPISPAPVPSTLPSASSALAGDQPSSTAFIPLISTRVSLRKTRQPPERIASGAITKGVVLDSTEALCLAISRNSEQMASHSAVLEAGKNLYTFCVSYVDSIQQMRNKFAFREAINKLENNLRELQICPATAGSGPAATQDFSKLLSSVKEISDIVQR
# Target sequence (Q13671 whole entry, looked up): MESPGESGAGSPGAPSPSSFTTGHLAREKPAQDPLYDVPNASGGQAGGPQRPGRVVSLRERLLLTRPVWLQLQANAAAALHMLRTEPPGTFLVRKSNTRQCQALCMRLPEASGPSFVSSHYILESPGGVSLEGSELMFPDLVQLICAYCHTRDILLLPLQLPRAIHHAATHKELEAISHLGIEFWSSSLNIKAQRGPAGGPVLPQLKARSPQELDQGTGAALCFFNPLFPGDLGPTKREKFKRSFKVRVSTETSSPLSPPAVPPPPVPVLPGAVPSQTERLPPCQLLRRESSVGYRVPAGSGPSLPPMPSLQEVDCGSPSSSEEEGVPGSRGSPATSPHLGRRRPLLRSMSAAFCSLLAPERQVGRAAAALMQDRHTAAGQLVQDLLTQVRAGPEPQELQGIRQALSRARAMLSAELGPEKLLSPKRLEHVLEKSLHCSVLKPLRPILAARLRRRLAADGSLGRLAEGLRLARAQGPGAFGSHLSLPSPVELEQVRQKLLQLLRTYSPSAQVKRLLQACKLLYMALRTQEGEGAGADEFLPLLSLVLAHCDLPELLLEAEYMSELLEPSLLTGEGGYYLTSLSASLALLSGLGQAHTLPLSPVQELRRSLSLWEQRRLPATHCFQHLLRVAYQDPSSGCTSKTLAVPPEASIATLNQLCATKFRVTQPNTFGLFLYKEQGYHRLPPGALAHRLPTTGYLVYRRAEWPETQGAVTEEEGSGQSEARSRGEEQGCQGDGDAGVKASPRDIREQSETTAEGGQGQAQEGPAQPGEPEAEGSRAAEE
# ABHD5 PLIN5 PPI = inhibitors of human ABHD5-perilipin-5 interaction; Split G. princeps luciferase complementation, luminescence, 4 h; inhibition, % at 4 µM; 0.78% of 360,000 active; AID 602281;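 active = inhibition above the mean inhibition across every tested compound plus 3 SD, cut at about 22% in these data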;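 also: 0% = DMSO only wells and the 100% control is not disclosed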
# Rin1 Abl conf = confirmation of inhibitors of human Rin1-Abl interaction; shares compounds with Rin1 Abl inh; TR-FRET Rin1-Abl binding, purified proteins; inhibition, % at 7.35 µM; 49% of 1,300 active; AID 602124
# GFP quench-1 = GFP fluorescence interference artifact. 8.5% of 1,300 active. inhibitors/quenchers counterscreen. inhibition, % at 6.75 µM. shares compounds with Rin1 Abl inh;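 also: ABL1-eGFP fusion protein alone without its partner RIN1-SBP; 0% = protein with vehicle and 100% = wells lacking protein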
# GFP quench DR = counter-screen for Rin1-Abl inhibitors: GFP quenchers, dose response. shares compounds with Rin1 Abl inh. 230 tested, under 10 active. GFP fluorescence interference/quenching counterscreen. IC50, µM; call rule not given here;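 also: ABL1-eGFP fusion protein alone without its RIN1 binding partner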
# GFP quench-2 = quenches GFP fluorescence in Rin1-Abl counterscreen; shares compounds with Rin1 Abl inh; GFP fluorescence quenching counterscreen, biochemical; IC50, µM; 25 tested, under 10 active; AID 602397; call rule not given here
# Active calls of the source: *; · = no result shown. Rule as the data show it, unless noted: active = inhibition above about 6.5%; inactive = the rest.
SMILES,Rpn11 block,NadD inh,XiGFP reactiv,Rin1 Abl inh,ABHD5 PLIN5 PPI,Rin1 Abl conf,GFP quench-1,others
CN(CCc1ccccc1)C(=O)c1ccc(NC(=O)Cc2ccc(NC(=O)C3CCN(C(=O)C4CCCC4)CC3)cc2)cc1,3,-1,0,60*,3,68*,1,GFP quench DR=>67;GFP quench-2=>68
O=C(Cc1ccc(NC(=O)C2CCN(C(=O)C3CCC3)CC2)cc1)Nc1ccc(C(=O)N2CCOCC2)cc1,0,7,0,23*,3,21*,0,GFP quench DR=>67
CCCNC(=O)N1CCC2(CC1)CN(C(C)=O)[C@H](CO)c1c2c2ccc(OC)cc2n1C,·,·,0,·,·,·,·,
O=C(NC(NC(=O)c1ccccc1)c1cccc([N+](=O)[O-])c1)c1ccccc1,-7,0,1,-1,4,·,·,
O=C(C[C@@H]1C=C[C@H](NC(=O)C2CCC2)[C@H](CO)O1)NCCCN1CCOCC1,·,·,0,·,·,·,·,
C[C@H]1c2cccc(O)c2C(O)=C2C(=O)[C@]3(O)C(O)=C(C(N)=O)C(=O)[C@@H](N(C)C)C3[C@@H](O)C21 (stereo partly specified),-7,1,0,5,-3,·,·,
C[C@H]1CN([C@@H](C)CO)C(=O)c2cccc(NC(=O)c3ccc(-c4nccs4)cc3)c2O[C@H]1CN(C)S(=O)(=O)c1ccc(Cl)cc1,·,·,-1,·,·,·,·,
COC(=O)COc1cccc(NC(=O)COc2ccccc2)c1,-5,-5,·,7.5*,-3,-1,0,
Cc1c(Cl)ccc2c(C(=O)NCCN3CCCCC3)cc(-c3ccccn3)nc12,15,-4,0,-7,22,·,·,
COC(=O)COc1cccc(NC(=O)c2ccccc2)c1,1,-6,·,1,0,·,·,
C[C@]12c3[nH]c4ccc(Cl)cc4c3CCN1C(=O)[C@@H](CC(=O)NCCCn1ccnc1)C[C@@H]2C(=O)N1CCCCC1,-3,9,0,-1,2,·,·,
CNC(=O)C[C@H]1C(=O)N(Cc2ccccc2)C[C@@H]1Cc1ccccc1,-6,4,0,8.2*,4,0,-1,
COc1cccc(CSc2nnc(CSc3nc4nc(C)cc(C)n4n3)s2)c1,-3,-2,·,28*,5,39*,0,GFP quench DR=>68;GFP quench-2=>68
CCCNC(=O)C[C@H]1C[C@@H]2c3cc(NC(=O)Nc4ccccc4)ccc3O[C@@H]2[C@H](CO)O1,·,·,0,·,·,·,·,
O=c1c2ccccc2ncn1Cc1ccc(Cl)c(Cl)c1,-9,0,0,6.3*,1,1,-2,
CN1C(=O)c2cc(NC(=O)Nc3ccc(Cl)cc3)ccc2OC[C@H]2O[C@H](CC(=O)O)CC[C@@H]21,·,·,0,·,·,·,·,
CC(=O)N1C[C@@H]2[C@H](c3ccccc31)[C@@H](CO)N2C(=O)c1ccc(F)cc1,·,·,0,·,·,·,·,
O=C(Nc1ccc(N2CCOCC2)cc1)c1ccc2nc(-c3ccco3)c(-c3ccco3)nc2c1,5,10,·,-5,0,·,·,
COc1ccccc1C(=O)NCCN1CCN(C(=O)c2ccccc2OC)CC1,1,0,·,-2,3,·,·,
O=C(Nc1ccccc1)N1C[C@@H]2[C@H](c3ccccc31)[C@H](CO)N2C(=O)c1ccncc1,·,·,0,·,·,·,·,
Cc1ccc(-n2c(SCc3cc(=O)n4ccsc4n3)nnc2-c2cccnc2)c(C)c1,-15,4,·,17*,-5,19*,0,GFP quench DR=>68
CCCCN1C(=O)N(C)C2NC(=O)NC21 (stereo unspecified),-2,-6,·,66*,-2,76*,1,GFP quench DR=>67
O=C(CC1SCCNC1=O)Nc1ccc(F)c(Cl)c1 (stereo unspecified),3,-9,0,21*,2,21*,1,GFP quench DR=>68
OC[C@@H]1CN(Cc2ccc(-c3ccccc3)cc2)C[C@H](n2cnc3c(NCc4ccco4)ncnc32)O1,3,0,0,10*,12,6.7*,-1,
COCC(=O)N1CC2(C1)[C@H](c1ccccc1)[C@H](CO)N2C(=O)c1ccccc1,·,·,0,·,·,·,·,
SMILES,Rpn11 block,NadD inh,XiGFP reactiv,Rin1 Abl inh,ABHD5 PLIN5 PPI,Rin1 Abl conf,GFP quench-1,others
CC(C)c1nc2oc3c(=O)[nH]cnc3c2c2c1CCC2,-7,-1,·,7.8*,11,13*,-1,
O=C(NCC[C@H]1CC[C@H](NS(=O)(=O)c2cccc(F)c2)[C@@H](CO)O1)C1CCOCC1,·,·,0,·,·,·,·,
COc1ccc(-n2c(Cc3cccn3C)nnc2SCC(=O)Nc2cccc(NC(C)=O)c2)cc1,6,4,·,9.1*,8,-3,0,
O=C(NC(=S)Nc1ccc(S(=O)(=O)Nc2nccs2)cc1)c1ccc(Br)o1,8,1,0,-2,0,·,·,
CC(=O)Nc1c(C(=O)c2ccc(F)cc2)oc2ccccc12,-1,-3,·,-3,0,·,·,
O=C(Nc1ccccc1)N1C[C@H]2[C@@H](c3ccccc31)[C@H](CO)N2Cc1ccccc1,·,·,0,·,·,·,·,
COc1ccc2c3c([nH]c2c1)[C@@H](CO)N(Cc1nccs1)CC31CN(C(=O)C2CCCCC2)C1,·,·,0,·,·,·,·,
